Measurements from different studies.
Lines come from different studies, so protocols differ. In brackets after ≈: the same amount, converted by molar mass.

CO[C@H]1O[C@H]([C@@H]2OC[C@@]3(C)[C@@H]4CC[C@]5(C)[C@H](CC=C6[C@@H]7CC(C)(C)CC[C@]7(C(=O)O)CC[C@]65C)[C@@]4(C)CC[C@@H]3O2)[C@@H](O)[C@H](O)[C@H]1O  inhibition (Leishmania mexicana; parasite growth, resazurin; 50 µM, amastigote): 96.6%
O=C(/C=C/c1ccc(O)c(O)c1)O[C@@H]1C[C@](O)(C(=O)O)C[C@@H](O)[C@H]1O  inhibition (tubulin polymerisation, inhibitor; 10 µM): 30.9%
CC1(C)CC[C@]2(CO)CC[C@]3(C)C(=CC[C@@H]4[C@@]5(C)CC[C@@H]6O[C@H]([C@H](O)[C@@H](O)[C@H](O)[C@H](O)CO)OC[C@@]6(C)[C@@H]5CC[C@]43C)[C@@H]2C1  inhibition (Leishmania mexicana; parasite growth, resazurin; 50 µM, amastigote): 99.1%
O=C1NC(=S)N/C1=C\c1c2ccccc2c(-c2ccc(N(c3ccccc3)c3ccccc3)cc2)c2ccccc12  MBC (Staphylococcus epidermidis; microbial killing, broth dilution; ATCC12228): > 1000 µg/mL
O=c1cc(-c2ccc(O)c(O)c2)oc2cc(O)cc(O)c12  inhibition (tubulin polymerisation, inhibitor; 10 µM): 26.2%
O=C(Nc1cnc(Cl)c(Cl)c1)c1cc([N+](=O)[O-])c(F)cc1F  EC50 (Leishmania mexicana; parasite growth; J774.A1; intracellular, amastigote): 220 nM
O=C1NC(=S)S/C1=C\c1ccc(-c2ccc(N(c3ccccc3)c3ccccc3)cc2)cc1  MBC (Staphylococcus epidermidis; microbial killing, broth dilution; ATCC12228): 250 µg/mL (≈ 538 µM)
Cc1ccc(-c2nc3ccccc3s2)cc1NC(=O)c1cc([N+](=O)[O-])c(N(C)C)cc1Cl  EC50 (Leishmania mexicana; parasite growth; J774.A1; intracellular, amastigote): > 10000 nM
CC(=O)OC1c2c(ccc3ccc(=O)oc23)OC(C)(C)C1OC(=O)C(C)(O)C(C)O (stereo not drawn)  inhibition (tubulin polymerisation, inhibitor; 10 µM): 33.8%
COc1cc(-c2ccc(-c3ccc(C(=N)N)nc3)s2)cc(OC)c1OC  GI50 (HOP-62; cell growth or viability, SRB): 2790 nM
O=C1NC(=S)S/C1=C\c1c2ccccc2c(-c2ccc(N(c3ccccc3)c3ccccc3)cc2)c2ccccc12  MIC (Staphylococcus epidermidis; microbial growth, broth dilution; ATCC12228): > 1000 µg/mL
COc1c2ccoc2cc2oc(=O)ccc12  inhibition (tubulin polymerisation, inhibitor; 10 µM): 22.5%
CC1(C)CC[C@]2(C(=O)OCN3C(=O)c4ccccc4C3=O)CC[C@]3(C)C(=CC[C@@H]4[C@@]5(C)CC[C@H](O)[C@@](C)(CO)[C@@H]5CC[C@]43C)[C@@H]2C1  inhibition (Leishmania mexicana; parasite growth, resazurin; 50 µM, amastigote): 98.6%
O=C1NC(=S)N/C1=C\c1ccc(-c2ccc(N(c3ccccc3)c3ccccc3)cc2)cc1  MBC (Staphylococcus epidermidis; microbial killing, broth dilution; ATCC12228): > 1000 µg/mL
CC1(C)CC[C@]2(NC(=O)N3CCCC3)CC[C@]3(C)C(=CC[C@@H]4[C@@]5(C)CC[C@H](O)[C@@](C)(CO)[C@@H]5CC[C@]43C)[C@@H]2C1  inhibition (Leishmania mexicana; parasite growth, resazurin; 50 µM, amastigote): 99%
O=C(O)CN1C(=O)/C(=C/c2ccc(-c3ccc(N(c4ccccc4)c4ccccc4)cc3)cc2)SC1=S  MBC (Staphylococcus epidermidis; microbial killing, broth dilution; ATCC12228): 7.8 µg/mL (≈ 14.9 µM)
C[C@@H]1O[C@@H](C[C@@H]2OC[C@@]3(C)[C@@H]4CC[C@]5(C)[C@H](CC=C6[C@@H]7CC(C)(C)CC[C@]7(C(=O)O)CC[C@]65C)[C@@]4(C)CC[C@@H]3O2)[C@@H](O)[C@H](O)[C@@H]1O  inhibition (Leishmania mexicana; parasite growth, resazurin; 50 µM, amastigote): 99.2%
O=c1ccc2cc3ccoc3cc2o1  inhibition (tubulin polymerisation, inhibitor; 10 µM): 30.1%
COC(=O)[C@]12CCC(C)(C)C[C@H]1C1=CC[C@@H]3[C@@]4(C)CC[C@@H]5O[C@H]([C@H](O)[C@@H](O)[C@H](O)[C@H](O)CO)OC[C@@]5(C)[C@@H]4CC[C@@]3(C)[C@]1(C)CC2  inhibition (Leishmania mexicana; parasite growth, resazurin; 50 µM, amastigote): 100%
COC(=O)[C@]1(O)C[C@@H](O)[C@@H](O)[C@H](OC(=O)/C=C/c2ccc(O)c(O)c2)C1  inhibition (tubulin polymerisation, inhibitor; 10 µM): 16.9%
CC1(C)CC[C@]2(C(=O)O)CC[C@]3(C)C(=CC[C@@H]4[C@@]5(C)CC[C@@H]6OCOC[C@@]6(C)[C@@H]5CC[C@]43C)[C@@H]2C1  inhibition (Leishmania mexicana; parasite growth, resazurin; 50 µM, amastigote): 97.5%
O=C1NC(=S)N/C1=C\c1ccc(-c2ccc(N(c3ccccc3)c3ccccc3)cc2)c2ccccc12  MBC (Staphylococcus epidermidis; microbial killing, broth dilution; ATCC12228): > 1000 µg/mL
O=Cc1ccc(CO)o1  inhibition (tubulin polymerisation, inhibitor; 10 µM): 13.4%
Cc1cc(Cl)c(Cl)cc1NC(=O)c1cc([N+](=O)[O-])c(F)cc1F  EC50 (Leishmania mexicana; parasite growth; J774.A1; intracellular, amastigote): 340 nM
